Experimental data published in ChEMBL document CHEMBL4613265, “Novel Human Neutral Sphingomyelinase 2 Inhibitors as Potential Therapeutics for Alzheimer's Disease” (J Med Chem, 2020).

Key:
[1] = Stability in mouse liver microsomes assessed as parent compound remaining at 1 uM measured after 60 mins in absence of NADPH by LC-MS/MS analysis; type: ADME, Microsome; settings: liver microsomes, read-out: Stability
How it was run: (§1)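 Cofactor-free control for cofactor-independent degradation. Mouse or human liver microsomes at 0.2 mg/mL, 1 μM compound (final), 100 mM potassium phosphate at pH 7.4, no NADPH regenerating system. Adding microsomes started the reaction; run in triplicate. Sampled at 60 min and quenched with three volumes of ice-cold acetonitrile spiked with internal standard.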

[2] = Stability in human liver microsomes assessed as parent compound remaining at 1 uM measured after 60 mins in absence of NADPH by LC-MS/MS analysis; type: ADME, Microsome; settings: liver microsomes, read-out: Stability; how it was run: as §1
[3] = Stability in mouse liver microsomes assessed as CYP450-mediated metabolism by measuring parent compound remaining at 1 uM measured after 60 mins in presence of NADPH generating system by LC-MS/MS analysis; type: ADME; settings: 1 h
How it was run: (§2)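 Liver microsomes from mouse or human, 0.2 mg/mL, with 1 μM compound (final) in 100 mM potassium phosphate at pH 7.4. Adding microsomes started the reaction; triplicates. After 60 min, quenched with 3 volumes of ice-cold acetonitrile containing internal standard.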

[4] = test system: Cytochrome P450; experiment: Stability in human liver microsomes assessed as CYP450-mediated metabolism by measuring parent compound remaining at 1 uM measured after 60 mins in presence of NADPH generating system by LC-MS/MS analysis; type: ADME; settings: 1 h; how it was run: as §2

Compound: COc1ccc(-c2c(C)nc3c(N4CCN(C(C)=O)CC4)cc(C)nn23)cc1OC
- remaining at 1 h, 1 µM [1]: > 95%
- remaining at 1 h, 1 µM [2]: > 95%

Compound: COc1ccc(-c2c(C)nc3c(N4CC[C@@H](NC(=O)Cc5ccccc5)C4)cc(C)nn23)cc1OC
- remaining at 1 h, 1 µM [1]: > 95%
- remaining at 1 h, 1 µM [2]: > 95%

Compound: COc1ccc(-c2c(C)nc3c(N4CC[C@@H](OC(C)=O)C4)cc(C)nn23)cc1OC
- remaining at 1 h, 1 µM [1]: > 95%
- remaining at 1 h, 1 µM [2]: > 95%

Compound: COc1ccc(-c2c(C)nc3c(N4CC[C@@H](NS(=O)(=O)c5cccs5)C4)cc(C)nn23)cc1OC
- remaining at 1 h, 1 µM [1]: > 95%
- Parent compound remaining [3]: 78%
- Stability [4]: 95%
- remaining at 1 h, 1 µM [2]: > 95%

Compound: COc1ccc(-c2c(C)nc3c(N4CC[C@@H](NS(C)(=O)=O)C4)cc(C)nn23)cc1OC
- remaining at 1 h, 1 µM [1]: > 95%
- remaining at 1 h, 1 µM [2]: > 95%

Compound: CC(=O)N[C@@H]1CCN(c2cc(C)nn3c(-c4ccc5cc[nH]c5c4)c(C)nc23)C1
- remaining at 1 h, 1 µM [1]: > 95%
- remaining at 1 h, 1 µM [2]: > 95%

Compound: COc1ccc(-c2c(C)nc3c(N4CCC(F)(F)C4)cc(C)nn23)cc1OC
- remaining at 1 h, 1 µM [1]: > 95%
- remaining at 1 h, 1 µM [2]: > 95%

Compound: COc1ccc(-c2c(C)nc3c(N4CC[C@@H](NC(=O)Oc5cccc(C)c5)C4)cc(C)nn23)cc1OC
- remaining at 1 h, 1 µM [1]: > 95%
- remaining at 1 h, 1 µM [2]: > 95%

Compound: COc1ccc(-c2c(C)nc3c(N4CC[C@@H](NC(=O)OCc5ccccc5)C4)cc(C)nn23)cc1OC
- remaining at 1 h, 1 µM [1]: > 95%
- remaining at 1 h, 1 µM [2]: > 95%

Compound: COc1cc(-c2c(C)nc3c(N4CC[C@@H](NC(C)=O)C4)cc(C)nn23)ccc1F
- remaining at 1 h, 1 µM [1]: > 95%
- remaining at 1 h, 1 µM [2]: > 95%

Compound: COc1ccc(-c2c(C)nc3c(N4CC[C@@H](NC(C)=O)C4)cc(C)nn23)cc1F
- remaining at 1 h, 1 µM [1]: > 95%
- remaining at 1 h, 1 µM [2]: > 95%

Compound: COc1ccc(-c2c(C)nc3c(N4CC[C@@H](NC(=O)c5ccccc5)C4)cc(C)nn23)cc1OC
- remaining at 1 h, 1 µM [1]: > 95%
- remaining at 1 h, 1 µM [2]: > 95%

Compound: CC(=O)N[C@@H]1CCN(c2cc(C)nn3c(-c4cccc(S(=O)(=O)N(C)C)c4)c(C)nc23)C1
- remaining at 1 h, 1 µM [1]: > 95%
- remaining at 1 h, 1 µM [2]: > 95%

Compound: CC(=O)N[C@@H]1CCN(c2cc(C)nn3c(-c4ccco4)c(C)nc23)C1
- remaining at 1 h, 1 µM [1]: > 95%
- remaining at 1 h, 1 µM [2]: > 95%

Compound: COc1ccc(-c2c(C)nc3c(N4CC[C@@H](NC(C)=O)C4)cc(Cl)nn23)cc1OC
- remaining at 1 h, 1 µM [1]: > 95%
- remaining at 1 h, 1 µM [2]: > 95%

Compound: COc1ccc(-c2c(C)nc3c(N4CC[C@@H](NC(=O)C(F)(F)F)C4)cc(C)nn23)cc1OC
- remaining at 1 h, 1 µM [1]: > 95%
- Parent compound remaining [3]: 117%
- Stability [4]: 113%
- remaining at 1 h, 1 µM [2]: > 95%

Compound: COc1ccc(-c2c(C)nc3c(N4CC[C@@H](NS(=O)(=O)c5ccc(C)cc5)C4)cc(C)nn23)cc1OC
- remaining at 1 h, 1 µM [1]: > 95%
- Parent compound remaining [3]: 2%
- Stability [4]: 29%
- remaining at 1 h, 1 µM [2]: > 95%

Compound: CCCCCC(=O)N[C@@H]1CCN(c2cc(C)nn3c(-c4ccc(OC)c(OC)c4)c(C)nc23)C1
- remaining at 1 h, 1 µM [1]: > 95%
- Parent compound remaining [3]: 52%
- Stability [4]: 88%
- remaining at 1 h, 1 µM [2]: > 95%

Compound: CC(=O)N[C@@H]1CCN(c2cc(C)nn3c(-c4ccc(C#N)cc4)c(C)nc23)C1
- remaining at 1 h, 1 µM [1]: > 95%
- remaining at 1 h, 1 µM [2]: > 95%

Compound: COc1ccc(-c2c(C)nc3c(N4CC[C@@H](N=[N+]=[N-])C4)cc(C)nn23)cc1OC
- remaining at 1 h, 1 µM [1]: > 95%
- remaining at 1 h, 1 µM [2]: > 95%

Compound: COc1ccc(-c2c(C)nc3c(N4CC[C@@H](NS(=O)(=O)c5ccc(Cl)cc5)C4)cc(C)nn23)cc1OC
- remaining at 1 h, 1 µM [1]: > 95%
- Parent compound remaining [3]: 7%
- Stability [4]: 32%
- remaining at 1 h, 1 µM [2]: > 95%

Compound: COc1ccc(-c2c(C)nc3c(N4CC[C@@H](O)C4)cc(C)nn23)cc1OC
- remaining at 1 h, 1 µM [1]: > 95%
- remaining at 1 h, 1 µM [2]: > 95%

Compound: COc1ccc(-c2c(C)nc3c(N4CC[C@@H](NC(=O)Nc5ccccc5)C4)cc(C)nn23)cc1OC
- remaining at 1 h, 1 µM [1]: > 95%
- Parent compound remaining [3]: 87%
- Stability [4]: 90%
- remaining at 1 h, 1 µM [2]: > 95%

Compound: COc1ccc(-c2c(C)nc3c(N4CC[C@@H](NC(=O)C(F)(F)c5ccccc5)C4)cc(C)nn23)cc1OC
- remaining at 1 h, 1 µM [1]: > 95%
- Parent compound remaining [3]: 6%
- Stability [4]: 20%
- remaining at 1 h, 1 µM [2]: > 95%

Compound: CCN(CCNC(C)=O)c1cc(C)nn2c(-c3ccc(OC)c(OC)c3)c(C)nc12
- remaining at 1 h, 1 µM [1]: > 95%
- remaining at 1 h, 1 µM [2]: > 95%

Compound: COc1ccc(-c2c(C)nc3c(N4CC[C@@H](N)C4)cc(C)nn23)cc1OC
- remaining at 1 h, 1 µM [1]: > 95%
- remaining at 1 h, 1 µM [2]: > 95%

Compound: CC(=O)N[C@@H]1CCN(c2cc(C)nn3cc(C)nc23)C1
- remaining at 1 h, 1 µM [1]: > 95%
- remaining at 1 h, 1 µM [2]: > 95%

Compound: COc1ccc(-c2c(C)nc3c(N4CCN(C(=O)C5CCCCC5)CC4)cc(C)nn23)cc1OC
- remaining at 1 h, 1 µM [1]: > 95%
- remaining at 1 h, 1 µM [2]: > 95%
